The source of these data is the M2OR odorant receptor database.

One experiment deals with T1, OR5M3 (Homo sapiens) (UniProt Q8NGP4).
T1 sequence (whole entry): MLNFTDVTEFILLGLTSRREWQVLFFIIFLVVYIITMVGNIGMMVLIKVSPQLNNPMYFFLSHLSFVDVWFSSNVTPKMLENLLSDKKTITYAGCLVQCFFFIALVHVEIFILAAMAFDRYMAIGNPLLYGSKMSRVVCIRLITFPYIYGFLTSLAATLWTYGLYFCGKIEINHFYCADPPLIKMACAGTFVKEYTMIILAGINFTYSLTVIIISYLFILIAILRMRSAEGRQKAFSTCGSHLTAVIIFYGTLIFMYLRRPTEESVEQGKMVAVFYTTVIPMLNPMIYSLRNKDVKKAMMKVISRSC
The following applies: stereoisomer not certain. Put shortly: (§1)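 Values were gathered from published papers (main text and supplementary material), with extra details requested from the original authors when needed, and checked for typos and inconsistencies. Each receptor–molecule pair is called responsive (active) if the original authors judged the measured signal statistically different from baseline, and non-responsive (inactive) otherwise. Assay methods varied by source, often transient mammalian cell-line luciferase assays. Recorded details include cell line, G-protein, co-transfected protein and tags.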
For `CCCCCCOC(C)=O`, the “odorant receptor agonist call” value is “inactive”. On to `CCCCCCCCCC(=O)[O-].[H+]`, for which the “odorant receptor agonist call” value was “inactive”. Same read-out and setting: the result for `O=c1ccc2ccccc2o1` reads “inactive”; that for `CC(C)=CCCC(C)=CCO`, “inactive”; that for `CCCCCC=O`, “inactive”. On the same count and under the same terms, to `CCCCCCCC(=O)[O-].[H+]` belongs “inactive”; to `CCCCCCCC(C)=O`, “inactive”.

A further experiment has as its target T2, OR5P3 (Homo sapiens) (UniProt Q8WZ94).
T2 sequence (whole entry): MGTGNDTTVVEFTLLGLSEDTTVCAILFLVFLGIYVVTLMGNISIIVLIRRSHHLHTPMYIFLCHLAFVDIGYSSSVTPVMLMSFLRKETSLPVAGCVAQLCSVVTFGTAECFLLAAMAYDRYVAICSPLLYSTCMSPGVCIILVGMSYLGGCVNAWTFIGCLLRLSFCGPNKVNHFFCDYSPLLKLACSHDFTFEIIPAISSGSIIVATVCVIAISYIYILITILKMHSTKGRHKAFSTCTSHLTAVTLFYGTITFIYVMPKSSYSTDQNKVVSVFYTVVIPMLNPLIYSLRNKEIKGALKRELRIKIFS
The following applies: stereoisomer not certain. Put shortly:
as §1
In the case of `CCCCCC(=O)CC`, the “odorant receptor agonist call” value is “inactive”. Regarding `CCC(C(=O)O)c1ccccc1` (stereo unspecified), the “odorant receptor agonist call” value is “inactive”. As for `CCCCCCOC(C)=O`, the “odorant receptor agonist call” value is “inactive”.

Regarding `CCCCCCCCCC(=O)[O-].[H+]`, the “odorant receptor agonist call” value was “inactive”. Regarding `CCCCC(=O)CC`, the “odorant receptor agonist call” value is “inactive”. On the same count and under the same terms, to `CCCCC(C)=O` belongs “inactive”; to `CCCCCCCCCCO`, “inactive”; to `CCCC(=O)C(C)=O`, “inactive”. The same measure, in the same setting: the result for `CCCCCO` reads “inactive”. Still for that read-out and setting: the result for `O=C1CCOc2ccccc21` reads “inactive”; that for `CCCCOC(=O)C(C)OC(=O)CCC` (stereo unspecified), “inactive”. As for `O=c1ccc2ccccc2o1`, the “odorant receptor agonist call” value is “active”. Same read-out and setting: the result for `CCCCCCCO` reads “active”; that for `CC(C)=CCCC(C)CCO` (stereo unspecified), “inactive”; that for `CCCCCCC(C)=O`, “inactive”.

For `C=C(C)C1CCC(C)C(=O)C1` (stereo unspecified), the “odorant receptor agonist call” value is “inactive”. The same measure, in the same setting: to `COc1cc(C(=O)O)ccc1O` belongs “inactive”; to `CC(C)=CCCC(C)=CCO`, “inactive”; to `CC(=O)OCC=C(C)C`, “inactive”. The same measure, in the same setting: the result for `CCC(=O)C(=O)CC` reads “inactive”. The same measure, in the same setting: the result for `CCCCCOC(=O)CCCCC` reads “inactive”.

Take `CCCCCCCCS`: the “odorant receptor agonist call” value is “inactive”. On the same count and under the same terms, to `CCCCCC=O` belongs “inactive”; to `CCCCOC=O`, “inactive”.

Turning to `O=C(c1ccccc1)c1ccccc1`, the “odorant receptor agonist call” value was “inactive”.

In the case of `CCCCCC1=C(C)CCC1=O`, the “odorant receptor agonist call” value was “inactive”. The same measure, in the same setting: the result for `CCCC(C)=O` reads “inactive”; that for `CCCCCCCC(=O)[O-].[H+]`, “inactive”. Same read-out and setting: the result for `CCCCCCCC(C)=O` reads “inactive”; that for `CC(=O)Oc1ccccc1`, “inactive”. As to `CC(=O)OCc1ccccc1`, the “odorant receptor agonist call” value is “inactive”. Still for that read-out and setting: the result for `CCCCCCC(=O)[O-].[H+]` reads “inactive”. Same read-out and setting: the result for `C=CCOC(=O)CCCCCC` reads “inactive”. The same measure, in the same setting: the result for `CCCCCCCCC(=O)O` reads “inactive”. Turning to `CCCCCCCCCS`, the “odorant receptor agonist call” value is “inactive”. The same measure, in the same setting: to `c1ccccc1` belongs “inactive”; to `CC12CCC(CC1=O)C2(C)C` (stereo unspecified), “inactive”. On the same count and under the same terms, the result for `O=C1Cc2ccccc2O1` reads “inactive”; that for `CCCCCCCCO`, “inactive”.
